Screening results deposited in PubChem by several laboratories.
L major viab – Leishmania major promastigote growth inhibition, primary screen; 200,000 compounds, 9% hits; Leishmania major promastigotes, resazurin fluorescence viability; inhibition, % at 10 µM; in the data active = inhibition above about 50%;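 note: promastigotes grown with compound for 44 hours at 28 °C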
NALP3 yeast inh – NALP3 inflammasome inhibitors in reconstituted yeast, primary screen, luminescence, uHTS; Yeast reconstituted NLRP3/ASC/caspase-1, beta-gal luminescence, 24 h; inhibition, % at 10 µM; 330,000 compounds, 0.39% hits;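 active = inhibition of 50% or more; inactive = inhibition below 50%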
T cruzi repl – inhibitors of intracellular T. cruzi growth, primary screen, luminescence, NIH3T3 host cells. T. cruzi beta-gal in NIH3T3, 90 h. inhibition, % (concentration not given with the values). 300,000 compounds, 1.4% hits;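 active = mean inhibition across valid replicates above about 55%, limit read from the data; inconclusive = mean below that limit but half or more replicates reach it; inactive = mean below it, under half of replicates reach it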;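 note: signal also drops with host cell toxicity which is not excluded here; higher percent means less beta-gal luminescence so fewer parasites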
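System: NIH/3T3 fibroblasts plus reporter T. cruzi. Medium: DMEM plus 2% FBS. Probe or stimulus: 5000 reporter trypomastigotes per well. Compound: single 50 nL compound addition per well in DMSO. Incubation: co-culture of at least 90 h after 3 h attachment. Detection: GalScreen β-gal luminescence, detergent lysis, 60 min. Evaluation: parasite load inhibition, %.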
Calb FLC – C. albicans growth inhibition with fluconazole, primary screen, CaCi-2 strain, Alamar Blue fluorescence. C. albicans CaCi-2 + fluconazole, 48 h. growth inhibition, % (test concentration not listed). 300,000 compounds, 0.57% hits. AID 1979, 2009;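 active = growth inhibition above about 58% in most replicates, limit read from the data, passing the limit was not always enough; inconclusive = exactly half the replicates above a set limit; inactive = most replicates below a set limit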;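 note: all wells also contain fluconazole at 8 µg/ml as a sub-toxic cotreatment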
NALP1 inh – NALP1 inflammasome inhibitors in reconstituted yeast, colorimetric, S. cerevisiae, triplicate retest | AID 2071, 2009 | 280,000 compounds, 0.61% hits | inhibition, % at 10 µM | S. cerevisiae NALP1/ASC/caspase-1 growth, X-gal OD620, 72 h; in the data active = inhibition mostly above about 24%, no sharp cut-off; inactive = mostly below about 32%
PolyA inh – polyadenylation inhibitors in yeast reporter cells, primary screen, luminescence, S. cerevisiae. S. cerevisiae SKY197-pL101 polyadenylation reporter, beta-gal luminescence; efflux-impaired pdr1/pdr3 knockout yeast; score 100 = 6 SD above DMSO. activity score, % at 12 µM. 300,000 compounds, 0.02% hits;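 active = lowest replicate activity score at least 50, where 100 means six control SD above control mean; inconclusive = lowest score under 50 but half or more replicates reach 50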;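 note: yeast exposed to compound for 9 h at 30 °C; higher score means more reporter readthrough which indicates perturbed polyadenylation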
Hits are given with their value; n = inactive; u = inconclusive; x = not tested or not shown. This is one part of a sample in which hits are shown more often than they occur.

SMILES | L major viab | NALP3 yeast inh | T cruzi repl | Calb FLC | NALP1 inh | PolyA inh
COc1ccc(-c2ncc(CN3CCC(CO)(Cc4cccc(OC)c4)CC3)cn2)cc1 | n | n | n | n | n | n
Cc1ccc(N2CC(C(=O)OCC(=O)c3ccc[nH]3)CC2=O)cc1 (configuration not stated) | x | n | n | x | x | n
Cc1ccc(NC(=O)Cn2c(-c3ccc(F)cc3)cnc2SCC(=O)Nc2c(C)cccc2C)cc1 | n | n | n | n | n | n
Cc1nc2c3ccccc3n(Cc3ccccc3F)c2s1 | 56 | n | n | n | n | n
COc1ccc(C(=O)Nc2cc(C(F)(F)F)ccc2-n2cncn2)cc1 | n | n | n | n | n | n
CCN1CCN(c2cc(C)c3cc(NC(=O)c4ccncc4)ccc3n2)CC1 | 65 | n | n | n | n | n
COc1ccccc1NC(=S)N1CCN(Cc2ccccc2)CC1 | 82.6 | n | n | n | n | n
CN1CCc2c(sc3nc(SCC(N)=O)n(-c4ccc(Cl)cc4)c(=O)c23)C1 | x | n | n | 101 | n | n
NC(=O)N1CCC2(CC1)NC(=O)N(c1ccccc1)N2 | n | n | n | 108.6 | n | n
CCOC(=O)CN(C(=O)c1ccccc1[N+](=O)[O-])C(C)(C)C | x | n | n | n | n | n
Cc1ccc(Cl)cc1N(C(=O)c1csnn1)C(C(=O)NC1CCCC1)c1ccco1 (configuration not stated) | x | n | n | n | n | n
COc1ccc(N(CC(=O)Nc2cc(OC)ccc2OC)S(=O)(=O)c2c(C)nn(C)c2C)cc1 | 100 | n | n | n | n | n
Cc1ccc(S(=O)(=O)N(C)C)cc1NC(=O)C(C)N(C)Cc1sccc1C (configuration not stated) | x | n | n | n | n | n
CC1CCCN(CCCNS(=O)(=O)c2cc(Br)cc3c2N(C(=O)C2CC2)CC3)C1 (configuration not stated) | x | n | n | n | n | n
Cc1c(Cl)cccc1S(=O)(=O)Nc1ccnn1C | x | n | n | n | n | n
COc1ccc(-n2cc(CNCCCn3ccnc3)c(-c3cccc(F)c3)n2)cc1 | 100 | n | n | n | n | n
COC(=O)c1cc2c(C)nn(-c3ccccc3)c2s1 | n | n | n | n | n | n
C=C1SC(Nc2c(C)cccc2C)=NC12CCCCC2 | x | n | 64 | n | n | n
CCOC(=O)C1(Cc2cccc(OC)c2)CCN(Cc2cccn2-c2nccs2)CC1 | n | n | n | n | 39 | n
CC1CN(S(=O)(=O)c2ccccc2)CN1C(=O)N1CCOCC1 (configuration not stated) | x | n | n | n | n | n
CCN(C(=O)COC(=O)c1ccc[nH]c1=O)c1cccc2ccccc12 | x | n | x | x | x | x
FC(F)(F)c1cccc(CN2CCC(c3cc(-c4cccs4)n[nH]3)CC2)c1 | n | n | 61 | n | n | n
NCCOc1ccc(C23CC4CC(CC(C4)C2)C3)cc1 | 100.6 | n | n | n | n | n
O=C(COC(=O)c1ccccn1)Nc1ccc2c(c1)OCCO2 | x | n | x | x | x | x
Cc1cc(OCC(O)CN2CCN(C)CC2)ccc1C(C)C (configuration not stated) | 89.8 | n | n | n | n | n
SMILES | L major viab | NALP3 yeast inh | T cruzi repl | Calb FLC | NALP1 inh | PolyA inh
CC(=O)N/C(=C\c1cccc([N+](=O)[O-])c1)C(=O)NC1CCCCC1 | 51 | n | n | n | n | n
CCN1CCN(C(=S)Nc2cccc(Cl)c2)CC1 | n | n | n | n | n | n
O=[N+]([O-])c1ccc(Nc2nc(N/N=C/c3cccc(F)c3)nc(N3CCCC3)n2)cc1 | n | n | n | n | n | n
COc1ccc(O)c(/C=N/NC(=O)c2ccc(OCc3cccc(Br)c3)cc2)c1 | 96.8 | n | 72.7 | 62.5 | n | n
CN(CC1CCCO1)S(=O)(=O)c1ccc(C(=O)Nc2nc(-c3ccccn3)cs2)cc1 (configuration not stated) | 100.3 | n | x | x | n | x
NC(=O)COc1ccc(C(=O)NCC2(N3CCOCC3)CCCCC2)cc1 | x | n | x | x | x | x
O=C(Nc1ccc(N2CCN(C(=O)c3ccccc3)CC2)c(Cl)c1)c1ccco1 | n | n | n | n | n | n
O=c1oc2ccccc2nc1/C=C(\O)c1ccccc1 | x | n | n | n | x | n
Cn1c(C(=O)OC(C(=O)NC2CCCC2)c2ccncc2)cc2sccc21 (configuration not stated) | n | n | n | n | n | n
N=C1C2=C3Sc4ccccc4N3CCCC2=NN1c1cccc(S(=O)(=O)O)c1 | x | n | n | n | n | n
Cc1cc(C)c2c(=O)n(CC(=O)N3CCC(Cc4ccccc4)CC3)sc2n1 | 78.2 | n | n | n | n | n
O=C(c1sc2cc([N+](=O)[O-])ccc2c1Cl)N1CCOCC1 | n | n | n | n | n | n
COc1cccc2[nH]c3c(N4CCCC(C)C4)ncnc3c12 (configuration not stated) | 99.1 | n | n | n | n | n
O/N=C/c1ccn(-c2ccc(Br)cc2)c1 | 92.2 | n | n | n | n | n
CCOC(=O)c1sc(Nc2nc3ccc(OC)cc3s2)cc1C | n | n | n | n | n | n
Cc1sc2nc(C3CC3)nc(SCC(=O)N3CCc4ccccc4C3)c2c1C | n | n | n | n | n | n
COc1ccccc1N1CCN(C(c2ccccc2)c2nnnn2CCc2ccccc2)CC1 (configuration not stated) | 64 | n | n | n | n | n
O=C(Nc1nnc(-c2ccccc2)o1)c1cc(Cl)sc1Cl | n | n | n | n | n | n
Cc1ccnc(NC(=O)c2cc(S(=O)(=O)NCc3ccccc3)ccc2C)c1 | x | n | x | x | x | x
CC1CCCc2sc3nc(N4CCN(CCO)CC4)n4ncnc4c3c21 (configuration not stated) | 91 | n | n | n | n | n
CC(=O)N(Cc1cccs1)Cc1cc2ccc(C)c(C)c2nc1Cl | n | n | n | n | n | n
S=C(NCC1CCCO1)Nc1ccccc1Cl (configuration not stated) | 64 | n | n | n | n | n
Cc1noc(C)c1C(=O)OCC(=O)Nc1ccc(S(N)(=O)=O)cc1 | x | n | x | x | x | x
